# Screens deposited in PubChem BioAssay by The Scripps Research Institute Molecular Screening Center.
# In the library only some 4.5% were active in any assay of this set; here they are far more common.
# OX1R antag-1 = antagonists of human orexin 1 receptor (OX1R); inhibition, % at 6.6 µM; OX1R-expressing cells, FRET antagonist read-out; hit rate 1.8% among 330,000; O43613; in the data active = inhibition mostly above about 38%, no sharp cut-off; inactive = mostly below about 40%;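 note: 0% = agonist challenge alone and 100% = reference antagonist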
# Target sequence (O43613 whole entry, looked up): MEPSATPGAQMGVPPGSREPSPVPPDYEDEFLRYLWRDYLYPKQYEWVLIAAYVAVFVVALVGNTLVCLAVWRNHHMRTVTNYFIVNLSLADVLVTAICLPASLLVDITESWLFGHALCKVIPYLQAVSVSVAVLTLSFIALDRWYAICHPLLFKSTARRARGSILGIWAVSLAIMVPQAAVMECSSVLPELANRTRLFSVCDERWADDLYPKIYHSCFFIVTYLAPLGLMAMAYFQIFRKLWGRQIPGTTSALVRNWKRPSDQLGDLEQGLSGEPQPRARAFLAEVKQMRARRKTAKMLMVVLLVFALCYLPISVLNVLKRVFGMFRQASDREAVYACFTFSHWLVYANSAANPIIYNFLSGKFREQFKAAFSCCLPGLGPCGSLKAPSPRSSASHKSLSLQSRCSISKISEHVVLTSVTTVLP
# OX1R antag-2 = blocks the human orexin 1 receptor | CHO/OX1R cells, Fluo-8 calcium fluorescence, orexin A | O43613 | inhibition, % at 5 µM | hit rate 0.43% among 330,000;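 active = inhibition above its plate's threshold, mean inhibition of all tested compounds on the plate plus 3 SD, cut at about 37% in these data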;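 note: 0% = orexin A challenge wells and 100% = SB-334867-A antagonist wells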
# CHO parental Ca = counter-screen: ATP calcium response change in parental CHO cells | inhibition, % at 5.6 µM | AID 463079 | parental CHO-K1, ATP-induced calcium, Fluo-8 fluorescence | hit rate 0.63% among 330,000;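 active = inhibition above that plate's mean sample inhibition plus 3 SD, cut at about 26% in these data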;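 note: 0% = ATP-challenged DMSO wells and 100% = DMSO wells without ATP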
#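 Test system: untransfected parental CHO cell line; also added: ATP stimulus; dosing: 5.6 µM, single dose; signal: calcium-sensitive Fluo-8 fluorescence; measure: percent inhibition of ATP-evoked calcium rise, normalized to controls; benchmarks: low control ATP plus DMSO, high control DMSO only; replication: one well per compound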
# TAAR1 antag = antagonists of human TAAR1; Q96RJ0; CHO RD-HGA16 TAAR1, Fluo-8 calcium fluorescence, antagonist; inhibition, % at 3 µM; hit rate 1.5% among 360,000;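 active = inhibition above a per-plate cutoff, the mean inhibition of test compounds on that plate plus 3 SD, cut at about 49% in these data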;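 note: 0% = DMSO plus EC80 beta-PEA response and 100% = DMSO alone without agonist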
#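 test system = CHO RD-HGA16 cells bearing hTAAR1 | replication = singlicate | controls = DMSO-only wells and EC80 β-PEA-stimulated wells | reagent = EC80 β-phenethylamine stimulus | read-out basis = percent inhibition of PEA-evoked calcium signal, max/basal emission ratio | schedule = seeding 17-24 h prior, 75-min 37 °C, 30-min RT dye loading | signal = kinetic Fluo-8 calcium fluorescence measurement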
# TAAR1 ag = agonists of human TAAR1; Q96RJ0; CHO RD-HGA16 TAAR1, Fluo-8 calcium fluorescence; vehicle wells 0%, saturating PEA agonist 100%; activation, % at 3 µM; hit rate 0.99% among 360,000; AID 624467;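 active = activation above the mean activation of all test compounds in the run plus 3 SD, cut at about 38% in these data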
#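 Repeats: no replicates (n 1) | Material: CHO-derived RD-HGA16 cells with stable Gα16 and human TAAR1 | Technique: Kinetic Fluo-8 calcium fluorescence | Schedule: 17-24 h seeding, 75 min 37 °C dye, 30 min RT | Evaluation: % activation from peak over basal fluorescence ratio, DMSO-to-PEA scaled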
# GPR7 antagonist = antagonists of human GPR7 (neuropeptides B/W receptor 1); inhibition, % at 4.4 µM; AID 1861; P48145; GPR7-expressing cells, fluorescence antagonist assay; hit rate 1.1% among 290,000; in the data active = inhibition above about 16%, passing the limit was not always enough;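 note: cells stimulated with the agonist NPW; 0% = agonist with vehicle and 100% = vehicle without agonist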
# Target sequence (P48145 whole entry, looked up): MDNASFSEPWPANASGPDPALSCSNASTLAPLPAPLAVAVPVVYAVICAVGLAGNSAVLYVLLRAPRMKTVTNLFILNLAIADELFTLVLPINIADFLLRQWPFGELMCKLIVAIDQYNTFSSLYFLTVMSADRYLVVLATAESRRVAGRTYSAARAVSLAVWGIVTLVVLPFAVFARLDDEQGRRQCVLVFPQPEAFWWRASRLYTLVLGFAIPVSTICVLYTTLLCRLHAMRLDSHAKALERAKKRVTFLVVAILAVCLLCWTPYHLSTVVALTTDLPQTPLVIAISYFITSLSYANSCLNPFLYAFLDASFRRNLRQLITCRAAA
# OX1R HTRF confirm = OX1R (human) antagonism, HTRF confirmed. shares compounds with OX1R antag-1. OX1R-expressing cells, HTRF antagonist assay. inhibition, % at 6.6 µM. hit rate 49% among 1,800. AID 492964; in the data active = inhibition above about 55%;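 note: CHO cells expressing OX1R stimulated with orexin A at about EC80; 0% = agonist challenge alone and 100% = reference antagonist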
# CHO-K1 HTRF = counter-screen for OX1R antagonists: effect in parental CHO-K1 cells. hit rate 48% among 1,800. inhibition, % at 6.6 µM. shares compounds with OX1R antag-1. HTRF counterscreen; in the data active = inhibition above about 17%;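 note: 0% = agonist challenge with vehicle and 100% = vehicle alone without agonist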
# TAAR1 nonsel count = counter-screen for TAAR1 antagonists: nonselective antagonists | shares compounds with TAAR1 antag | counterscreen cell line, calcium fluorescence, antagonist mode | inhibition, % at 3 µM | hit rate 77% among 2,400; in the data active = inhibition above about 22%;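 note: CHO-Ga16 host cells stimulated with ATP at an EC80 level; 0% = agonist EC80 plus vehicle and 100% = vehicle without agonist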
# TAAR1 antag conf = confirmation of human TAAR1 antagonists; AID 651785; hit rate 40% among 2,400; inhibition, % at 3 µM; TAAR1-expressing cells, fluorescence antagonist read-out; shares compounds with TAAR1 antag; in the data active = inhibition above about 49%;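 note: CHO-Ga16 host cells challenged with agonist PEA near its EC80; 0% = agonist at EC80 plus vehicle and 100% = vehicle with no agonist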
# Ga16 nonsel ag = counter-screen for TAAR1 antagonists: nonselective Ga16 agonists. Ga16-expressing cells, calcium fluorescence, agonist counterscreen. AID 651953. hit rate 18% among 2,400. activation, % at 3 µM. shares compounds with TAAR1 antag; in the data active = activation above about 12%;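 note: 0% = vehicle wells and 100% = saturating stimulus response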
# TAAR1 ag counter = activates human TAAR1 in antagonist counter-screen; shares compounds with TAAR1 antag; hit rate 2% among 2,400; hTAAR1 cell line, fluorescence activation, agonist mode; activation, % at 3 µM; in the data active = activation above about 37%;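 note: CHO cells stably expressing TAAR1 with calcium dye readout; 0% = DMSO vehicle and 100% = full agonist response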
# * hit, by the source's call; · = no result shown.
SMILES,OX1R antag-1,OX1R antag-2,CHO parental Ca,TAAR1 antag,TAAR1 ag,GPR7 antagonist,OX1R HTRF confirm,CHO-K1 HTRF,others
COc1ccc(/C=C2/SC(=S)N(CCC(=O)Nc3cccnc3)C2=O)cc1OC,·,·,·,-5.4,2.6,·,·,·,
O=C(CN1c2cccc3cccc(c23)S1(=O)=O)Nc1ccc(F)c(F)c1F,0.6,-31.4,-15.3,103.5*,2.2,·,·,·,TAAR1 nonsel count=9.2;TAAR1 antag conf=11.7;Ga16 nonsel ag=3.8;TAAR1 ag counter=4.9
CC(=O)N1CCc2cc(N=NC3=C(O)CCCC3=O)ccc21,151.9*,-7.4,-2.9,-10.5,13.9,-5.9,74.0*,81.7*,
COc1ccccc1N(CC(=O)NCCSc1ccccc1)S(=O)(=O)c1ccccc1,81.4*,21.7,-22.7,75.8*,6.6,-5.5,60.5*,3.2,TAAR1 nonsel count=29.8*;TAAR1 antag conf=43.6;Ga16 nonsel ag=5.6;TAAR1 ag counter=8.6
CCOc1cc(NCCN2CCOCC2)c([N+](=O)[O-])cc1OCC,91.0*,-25.6,-7.3,-3.4,-3.6,4.5,38.2,48.7*,
Cc1ccc(S(=O)(=O)N2[C@@H](c3cccc(Cl)c3)C(C(=O)O)=CC[C@H]2c2ccc3c(c2)OCO3)cc1,83.4*,26.4,-9.9,5.5,5.5,·,86.9*,-0.8,
CC1(C(=O)NS(=O)(=O)c2cccc(Cl)c2)CCN1C(=O)CCc1ccc(Cl)cc1Cl (stereo not drawn),·,·,·,-0.6,-0.8,·,·,·,
Cc1ccc(NC(=O)COc2cccc(C)c2C)cc1S(=O)(=O)N1CCCCCC1,19.1,-11.9,2.6,24.5,-0.7,·,·,·,
Brc1ccc(CN2CCCc3nc(-c4ccccc4)ccc32)cc1,·,·,·,-4.9,-1.3,·,·,·,
COC(=O)c1ccc(C(C(=O)NC2CCCCC2)N(Cc2ccccc2)C(=O)Cc2cccs2)cc1 (stereo not drawn),2.7,-30.6,-21.6,-6.9,-1.2,1.1,·,·,
CCOc1ccc(NC(=O)CNS(=O)(=O)c2c(C)cc(C)cc2C)cc1,82.4*,-2.8,-28.8,-17.9,-0.9,6.6,61.9*,0.0,
CC(C)(C)n1cnnc1Sc1ncccc1[N+](=O)[O-],84.5*,-9.4,-5.7,-8.2,2.9,-10.3,31.5,29.4*,
N#CC(C#N)=c1ccc2c(c1)NC1(CCCCC1)N=2,191.3*,-4.3,-8.1,-9.4,6.7,-13.6,52.2,58.2*,
CCC(=O)N(Cc1cc2cc(OC)ccc2[nH]c1=O)c1ccccc1OC,·,·,·,-3.9,2.2,·,·,·,
CCC1(CC)NC(=O)N(CC(=O)OCC(=O)Nc2ncc(Cl)cc2Cl)C1=O,7.3,-7.8,-22.0,-30.2,3.7,·,·,·,
Cc1nn(C)cc1/C=N/NC(=O)c1ccc2c(c1)OCO2,83.4*,-7.9,0.4,-4.3,4.2,19.1,9.7,9.1,
COC(=O)c1cc(NC(=O)c2ccc(-c3ccccc3)cc2)ccc1Cl,43.9,-14.3,-14.5,22.3,6.7,8.2,·,·,
O=C(Nc1cccc(-c2nc3ccccc3[nH]2)c1)c1ccccn1,88.0*,-14.2,-16.8,50.7*,9.4,-11.9,85.6*,9.1,TAAR1 nonsel count=18.8;TAAR1 antag conf=27.1;Ga16 nonsel ag=4.5;TAAR1 ag counter=4.4
Cc1cccc(C)c1OCC(O)CN1CCc2ccccc2C1 (stereo not drawn),11.5,-28.6,-7.7,-16.9,1.4,·,·,·,
COc1cccc(/C=N/NC(=O)c2cc3c(OC)cccc3[nH]2)c1O,28.6,-14.9,-2.1,15.8,5.4,-5.6,·,·,
CCCn1c(/C=C/c2cc[n+](C)cc2)nc2ccccc21,77.9*,9.9,0.0,-14.2,4.4,-9.5,49.7,47.3*,
COc1ccc(-c2cc(C(=O)N(C)CC(=O)Nc3ccccc3Br)c3ccccc3n2)cc1OC,26.0,-35.2,-30.1,65.3*,11.7,·,·,·,TAAR1 nonsel count=28.9*;TAAR1 antag conf=50.9*;Ga16 nonsel ag=7.9;TAAR1 ag counter=5.6
COC(=O)c1ccc(CSc2ccccc2NC(=S)Nc2cccc(SC)c2)o1,·,·,·,21.4,3.8,·,·,·,
CC=Cc1cc(OC)c2c(c1)C(C)C(c1ccc(O)c(OC)c1)O2 (stereo not drawn),·,·,·,4.8,1.9,·,·,·,
N=c1c2c(ncn1Cc1ccco1)Oc1c(ccc3ccccc13)C2c1ccccc1 (stereo not drawn),20.6,-29.1,-19.6,57.6*,0.2,-3.7,·,·,TAAR1 nonsel count=14.2;TAAR1 antag conf=14.0;Ga16 nonsel ag=6.5;TAAR1 ag counter=35.0
SMILES,OX1R antag-1,OX1R antag-2,CHO parental Ca,TAAR1 antag,TAAR1 ag,GPR7 antagonist,OX1R HTRF confirm,CHO-K1 HTRF,others
CCOC(=O)[C@@H]1[C@H]2COc3ccccc3[C@@H]2N2C(=O)N(c3ccc(Br)cc3)C(=O)[C@]12C,1.2,-8.7,-3.5,0.4,1.3,·,·,·,
O=C(N=Nc1c(O)[nH]c2ccccc12)c1cccc(S(=O)(=O)Nc2ccccc2Cl)c1,84.2*,4.7,-20.6,56.3*,10.0,-9.6,92.0*,2.8,TAAR1 nonsel count=24.1*;TAAR1 antag conf=41.7;Ga16 nonsel ag=4.9;TAAR1 ag counter=0.1
CCn1c(O)c(/C=C2\C=Nc3ccccc32)sc1=O,86.0*,16.2,-19.7,20.6,2.2,-9.1,86.4*,6.1,
CCn1c(=O)cc(OCC(=O)Nc2ccc(OC)c(OC)c2)c2ccccc21,81.6*,-11.1,-5.8,1.3,6.6,-3.8,21.0,4.2,
C#CCNC(=O)C[C@@H]1C[C@@]2(C(=O)OC)CC(C)(C)CC=C2N(Cc2ccccc2)C1=O,·,·,·,-12.7,1.6,·,·,·,
C[C@@H](c1ccccc1)N1C[C@@H](COCc2ccccc2)Oc2cc(N3CC[C@@H](N(C)C)C3)ccc2S1(=O)=O,·,·,·,6.5,10.4,·,·,·,
CSc1ccc(CCNC(=O)c2nn(C)c3c2CS(=O)(=O)c2ccccc2-3)cc1,17.9,-6.1,-2.2,61.1*,8.1,11.6,·,·,TAAR1 nonsel count=33.6*;TAAR1 antag conf=49.9*;Ga16 nonsel ag=7.9;TAAR1 ag counter=7.7
COc1ccc(CN2CCCC(N3CCN(c4cccc(Cl)c4)CC3)C2)cc1OC (stereo not drawn),·,·,·,-39.1,1.9,14.7,·,·,
COc1ccccc1-c1nnc(-c2ccc(C)cc2)o1,30.9,-26.8,-15.8,-8.7,1.6,·,·,·,
C=C(C)COc1ccc(-c2[nH]ncc2Oc2ccccc2OCC)c(O)c1,25.2,5.0,-8.2,8.6,2.6,-3.4,·,·,
O=C(NNC(=O)c1cc(-c2ccccc2)nc2ccccc12)Nc1cccc(Cl)c1,89.6*,-13.6,-6.2,80.1*,9.9,8.0,14.1,4.6,TAAR1 nonsel count=38.9*;TAAR1 antag conf=57.4*;Ga16 nonsel ag=7.7;TAAR1 ag counter=6.0
